Test results reported in ChEMBL document CHEMBL5608194, “Novel neuroprotective 5,6-dihydropyrido[2',1':2,3]imidazo[4,5-c]quinoline derivatives acting through cholinesterase inhibition and CB2 signaling modulation” (Eur J Med Chem, 2024).
Activity calls are given as the source filed them. No cut-off for these calls is given here.

How the values were obtained:
SH-SY5Y [1] = assay: Inhibition of MPP+ induced superoxide radical production in human SH-SY5Y cells at 10 uM incubated for 24 hrs by microplate reader assay (reference value: 100%); type: functional
Method in brief: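 Neuron-like SH-SY5Y co-treated with 5 mM MPP+ and compound for 24 h; centrifuged at 500 × g, medium replaced with 10 μM dihydroethidium in PBS for 30 min, fluorescence 500/580 nm; MPP+ signal set to 100 %; triplicates on at least four independent days.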

SH-SY5Y [2] = assay: Neuroprotective activity against ATRA-differentiated and 3-NPA induced cell death in human SH-SY5Y cells assessed as cell death at 0.1 uM incubated for 48 hrs by propidium iodide staining based fluorescence assay (reference value: 100%); type: functional
Method in brief: (§1)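 ATRA-differentiated SH-SY5Y co-treated with compound and 20 mM 3-nitropropionic acid for 48 h; cell death by propidium iodide fluorescence, 3-NPA-treated signal set to 100 %.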

[3] = target: Mitogen-activated protein kinase; ERK1/ERK2 (Homo sapiens) (UniProt P27361+P28482); assay: Inhibition of MPP+ induced ERK1/2 phosphorylation in human SH-SY5Y cells at 1 to 10 uM incubated for 24 hrs by Western blotting analysis; type: cell-based; settings: dose 1-10 µM
Method in brief: (§2)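 ATRA-differentiated neuron-like SH-SY5Y co-treated with 5 mM MPP+ and compound for 24 h, lysed in RIPA buffer, SDS-PAGE, transfer to nitrocellulose, immunoblot for p-Akt (Ser473) and ERK1/2; HSP90 and β-actin loading controls; ECL chemiluminescence imaged by CCD camera.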

SH-SY5Y [4] = assay: Neuroprotective activity against ATRA-differentiated and MPP+ induced cell death in human SH-SY5Y cells assessed as cell death at 1 uM by LDH release assay (reference value: 100%); type: functional
Method in brief: (§3)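 ATRA-differentiated SH-SY5Y co-treated with 5 mM MPP+ and compound; cell death by commercial LDH release kit; MPP+ value set to 100 %; triplicates on at least three independent days.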

SH-SY5Y [5] = assay: Neuroprotective activity against MPP+ induced cell death in human SH-SY5Y cells assessed as decrease in PARP1 cleavage at 1 to 10 uM incubated for 24 hrs by immunoblotting analysis; type: functional, cell-based; settings: dose 1-10 µM
SH-SY5Y [6] = assay: Neuroprotective activity against ATRA-differentiated and MPP+ induced cell death in human SH-SY5Y cells assessed as cell death at 0.1 uM incubated for 24 hrs by propidium iodide staining based fluorescence assay (reference value: 100%); type: functional
Method in brief: (§4)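 ATRA-differentiated SH-SY5Y co-treated with compound and 5 mM MPP+ for 24 h; cell death by propidium iodide fluorescence, MPP+-treated signal set to 100 %.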

[7] = target: Cannabinoid receptor 2 (Homo sapiens) (UniProt P34972); assay: Activation of CB2 (unknown origin) expressed in CHO cells at 1 to 10 uM; type: cell-based; settings: dose 1-10 µM
Method in brief: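 cAMP quantified in CB2-transfected CHO cells after treatment; compound tested at 1 and 10 μM to detect direct receptor activation (commercial LeadHunter service).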

SH-SY5Y [8] = assay: Neuroprotective activity against MPP+ induced cell death in human SH-SY5Y cells at 1 to 10 uM in presence of SR144528; type: functional, cell-based; settings: dose 1-10 µM
Method in brief: (§5)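 Neuron-like SH-SY5Y co-treated for 24 h with 5 mM MPP+, compound and CB2 inverse agonist AM630 or antagonist SR144528 at 0.1, 1 or 10 μM; CB2 ligands also tested alone and with MPP+; cell death read-out; triplicates on three independent days.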

Cholinesterase = Cholinesterase (Equus caballus, UniProt P81908); assay: Inhibition of equine serum BChE using butyrylthiocholine as substrate by Ellman's method
Method in brief: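 Equine serum BChE (0.2 U/mL final) with 40 μM butyrylthiocholine and 100 μM DTNB, modified Ellman spectrophotometry; compounds from DMSO diluted in water, five inhibitor concentrations; IC50 from regression of v0/vi versus inhibitor concentration; triplicate.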

SH-SY5Y [9] = assay: Neuroprotective activity against ATRA-differentiated and MPP+ induced cell death in human SH-SY5Y cells assessed as cell death at 10 uM by LDH release assay (reference value: 100%); type: functional; method in brief: as §3
SH-SY5Y [10] = assay: Inhibition of MPP+ induced Akt phosphorylation at Ser473 residues in human SH-SY5Y cells at 1 to 10 uM incubated for 24 hrs by Western blotting analysis; type: cell-based; settings: dose 1-10 µM; method in brief: as §2
SH-SY5Y [11] = assay: Cytotoxicity against human SH-SY5Y cells assessed as cell death at 10 uM incubated for 72 hrs by propidium iodide staining based fluorescence assay; type: toxicity
Method in brief: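 SH-SY5Y differentiated to neuron-like phenotype with 10 μM all-trans retinoic acid for 48 h, 20 000 cells/well. Compounds from DMSO stocks (DMSO ≤0.5 %) added, then 72 h exposure. Control wells lysed with 1 % Triton X-100 for 1 min, then all wells stained with propidium iodide for fluorescence read-out. Dead-cell proportion expressed relative to Triton X-100-treated control.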

SH-SY5Y [12] = assay: Neuroprotective activity against ATRA-differentiated and MPP+ induced cell death in human SH-SY5Y cells assessed as cell death at 1 uM incubated for 24 hrs by propidium iodide staining based fluorescence assay (reference value: 100%); type: functional; method in brief: as §4
SH-SY5Y [13] = assay: Inhibition of MPP+ induced superoxide radical production in ATRA-differentiated human SH-SY5Y cells at 10 uM incubated for 24 hrs by MitoSOX staining based confocal laser scanning microscopy; type: functional, cell-based
Method in brief: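 50 000 cells seeded on chamber slides, ATRA-differentiated, co-treated with 5 mM MPP+ and compound for 24 h, then stained with MitoSOX and imaged by confocal laser-scanning microscopy (63× objective).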

SH-SY5Y [14] = assay: Neuroprotective activity against MPP+ induced cell death in human SH-SY5Y cells assessed as cell death at 10 uM incubated for 24 hrs by Cas-3, 7 staining based assay; type: functional
Method in brief: (§6)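 Caspase-3/7 activation with Ac-DEVD-AFC substrate after 24 h co-treatment of neuron-like SH-SY5Y with compound and 5 mM MPP+; MPP+ signal set to 100 %; triplicates on at least three independent days.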

SH-SY5Y [15] = assay: Neuroprotective activity against ATRA-differentiated and 3-NPA induced cell death in human SH-SY5Y cells assessed as cell death at 1 uM incubated for 48 hrs by propidium iodide staining based fluorescence assay (reference value: 100%); type: functional; method in brief: as §1
SH-SY5Y [16] = assay: Neuroprotective activity against MPP+ induced cell death in human SH-SY5Y cells assessed as cell death at 10 uM by YOPRO-1 staining based assay; type: functional
Method in brief: (§7)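 Neuron-like SH-SY5Y co-treated with compound and 5 mM MPP+ for 24 h; centrifuged at 500 × g, medium replaced by 1 μM YO-PRO1 in PBS for 15 min at room temperature; fluorescence 488/530 nm; MPP+ signal set to 100 %; triplicates on at least three independent days.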

[17] = Selectivity index, ratio of IC50 for electric eel AChE to IC50 for equine serum BChE
Method in brief: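 Ratio of IC50 values from modified Ellman spectrophotometric assays with electric eel AChE and equine serum BChE. Each used enzyme at 0.2 U/mL final, acetylthiocholine or butyrylthiocholine at 40 μM, and DTNB at 100 μM. Inhibitors were dissolved in DMSO, diluted in water, and tested at five concentrations in triplicate. IC50 came from regression of v0/vi against inhibitor concentration.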

SH-SY5Y [18] = assay: Inhibition of MPP+ induced mitochondrial superoxide radical production in human SH-SY5Y cells at 10 uM incubated for 24 hrs by MitoSOX staining based microplate reader assay (reference value: 100%); type: functional
Method in brief: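 Neuron-like SH-SY5Y (20 000 cells/well) co-treated with 5 mM MPP+ and compound for 24 h; plates centrifuged, medium replaced by 5 μM MitoSOX in HBSS, 30 min at 37 °C, fluorescence 500/580 nm; MPP+ signal set to 100 %; triplicates on at least four independent days.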

SH-SY5Y [19] = assay: Neuroprotective activity against MPP+ induced cell death in human SH-SY5Y cells assessed as cell death at 1 uM incubated for 24 hrs by Cas-3, 7 staining based assay; type: functional; method in brief: as §6
SH-SY5Y [20] = assay: Neuroprotective activity against ATRA-differentiated and 3-NPA induced cell death in human SH-SY5Y cells assessed as cell death at 10 uM incubated for 48 hrs by propidium iodide staining based fluorescence assay (reference value: 100%); type: functional; method in brief: as §1
SH-SY5Y [21] = assay: Inhibition of MPP+ induced mitochondrial depolarization in human SH-SY5Y cells at 10 uM incubated for 2 hrs by JC10 staining based confocal laser scanning microscopy; type: functional
Method in brief: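 ATRA-differentiated SH-SY5Y co-treated with 5 mM MPP+ and compound for 2 h; mitochondrial membrane potential by JC10 ratiometric red/green signal (plate) and confocal imaging of JC10-stained cells (50 000 cells/well slides); DMSO control set to 100 %; triplicates on three independent days.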

SH-SY5Y [22] = assay: Neuroprotective activity against MPP+ induced cell death in human SH-SY5Y cells assessed as cell death at 1 uM by YOPRO-1 staining based assay; type: functional; method in brief: as §7
SH-SY5Y [23] = assay: Neuroprotective activity against MPP+ induced cell death in human SH-SY5Y cells at 1 to 10 uM in presence of AM630; type: functional, cell-based; settings: dose 1-10 µM; method in brief: as §5
Acetylcholinesterase = Acetylcholinesterase (Electrophorus electricus, UniProt O42275); assay: Inhibition of electric eel AChE using acetylthiocholine as substrate by Ellman's method
SH-SY5Y [24] = assay: Neuroprotective activity against ATRA-differentiated and MPP+ induced cell death in human SH-SY5Y cells assessed as cell death at 10 uM incubated for 24 hrs by propidium iodide staining based fluorescence assay (reference value: 100%); type: functional; method in brief: as §4

Mitogen-activated protein kinase; ERK1/ERK2 (Homo sapiens), sequence (P27361 whole entry, looked up): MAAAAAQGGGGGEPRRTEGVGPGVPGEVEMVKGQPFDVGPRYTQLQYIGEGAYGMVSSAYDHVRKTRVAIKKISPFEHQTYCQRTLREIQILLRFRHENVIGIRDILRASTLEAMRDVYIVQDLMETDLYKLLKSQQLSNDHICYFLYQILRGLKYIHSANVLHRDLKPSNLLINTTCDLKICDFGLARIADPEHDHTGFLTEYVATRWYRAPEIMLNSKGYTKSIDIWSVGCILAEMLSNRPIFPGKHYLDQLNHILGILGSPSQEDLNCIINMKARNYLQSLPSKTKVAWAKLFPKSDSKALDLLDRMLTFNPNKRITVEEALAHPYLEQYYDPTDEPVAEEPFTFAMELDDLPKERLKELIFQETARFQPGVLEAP
Mitogen-activated protein kinase; ERK1/ERK2 (Homo sapiens), sequence (P28482 whole entry, looked up): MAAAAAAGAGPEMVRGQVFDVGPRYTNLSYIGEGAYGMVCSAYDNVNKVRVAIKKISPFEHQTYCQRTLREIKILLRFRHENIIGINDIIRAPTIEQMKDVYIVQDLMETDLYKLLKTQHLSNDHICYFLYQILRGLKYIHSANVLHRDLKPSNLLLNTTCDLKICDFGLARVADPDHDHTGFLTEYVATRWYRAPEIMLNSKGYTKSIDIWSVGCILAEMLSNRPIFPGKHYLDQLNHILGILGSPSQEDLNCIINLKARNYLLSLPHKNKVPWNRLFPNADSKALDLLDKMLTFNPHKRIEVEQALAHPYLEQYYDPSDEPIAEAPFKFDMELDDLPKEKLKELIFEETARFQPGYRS
Acetylcholinesterase, sequence (O42275 whole entry): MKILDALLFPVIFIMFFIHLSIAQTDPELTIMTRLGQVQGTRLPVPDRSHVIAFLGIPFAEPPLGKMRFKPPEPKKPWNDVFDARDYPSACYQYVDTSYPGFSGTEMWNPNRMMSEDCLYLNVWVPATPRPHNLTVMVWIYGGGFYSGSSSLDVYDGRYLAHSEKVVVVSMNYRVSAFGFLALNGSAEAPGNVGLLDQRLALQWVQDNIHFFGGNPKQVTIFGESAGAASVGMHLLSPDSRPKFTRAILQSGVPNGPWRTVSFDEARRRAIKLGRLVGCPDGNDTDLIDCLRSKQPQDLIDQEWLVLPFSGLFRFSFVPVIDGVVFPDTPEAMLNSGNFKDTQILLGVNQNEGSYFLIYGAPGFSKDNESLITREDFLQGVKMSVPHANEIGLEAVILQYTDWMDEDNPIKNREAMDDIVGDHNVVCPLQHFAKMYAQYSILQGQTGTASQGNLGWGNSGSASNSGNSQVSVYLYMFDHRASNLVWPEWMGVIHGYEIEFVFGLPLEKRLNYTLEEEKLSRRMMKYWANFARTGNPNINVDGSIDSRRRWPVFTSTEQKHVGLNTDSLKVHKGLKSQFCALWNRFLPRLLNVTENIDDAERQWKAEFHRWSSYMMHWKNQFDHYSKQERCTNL
Cannabinoid receptor 2 (Homo sapiens), sequence (P34972 whole entry): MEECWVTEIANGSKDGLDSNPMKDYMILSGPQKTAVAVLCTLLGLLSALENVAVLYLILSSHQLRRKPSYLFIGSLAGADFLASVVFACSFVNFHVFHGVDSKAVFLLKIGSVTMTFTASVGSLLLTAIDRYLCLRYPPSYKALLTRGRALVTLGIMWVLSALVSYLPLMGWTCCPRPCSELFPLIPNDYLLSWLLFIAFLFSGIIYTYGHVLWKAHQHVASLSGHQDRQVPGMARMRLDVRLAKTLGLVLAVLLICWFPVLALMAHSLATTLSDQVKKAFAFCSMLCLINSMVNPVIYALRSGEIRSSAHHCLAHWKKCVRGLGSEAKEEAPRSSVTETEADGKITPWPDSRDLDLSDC
Cholinesterase, sequence (P81908 whole entry): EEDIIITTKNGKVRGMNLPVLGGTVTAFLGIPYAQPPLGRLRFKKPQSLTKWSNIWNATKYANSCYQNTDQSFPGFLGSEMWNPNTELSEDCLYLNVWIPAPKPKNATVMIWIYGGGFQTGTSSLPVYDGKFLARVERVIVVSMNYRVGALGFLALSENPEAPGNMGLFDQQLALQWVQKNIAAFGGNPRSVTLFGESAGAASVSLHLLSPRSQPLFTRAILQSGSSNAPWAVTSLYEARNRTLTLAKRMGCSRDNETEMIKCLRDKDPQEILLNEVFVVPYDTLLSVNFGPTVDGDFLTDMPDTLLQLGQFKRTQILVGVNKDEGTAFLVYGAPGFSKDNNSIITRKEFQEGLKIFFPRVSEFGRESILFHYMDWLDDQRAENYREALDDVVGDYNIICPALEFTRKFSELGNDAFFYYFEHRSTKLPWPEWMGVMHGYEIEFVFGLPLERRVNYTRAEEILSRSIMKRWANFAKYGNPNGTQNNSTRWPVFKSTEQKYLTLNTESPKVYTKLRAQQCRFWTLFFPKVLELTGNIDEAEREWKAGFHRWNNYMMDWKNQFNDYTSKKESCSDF

## CC1(C)Nc2ccccc2-c2nc3ccccn3c21
SH-SY5Y [1]
  inhibition at 10 µM: 44.4%
SH-SY5Y [2]
  Activity: 98.7%
[3]
  inhibition: Active
SH-SY5Y [4]
  Activity: Active
SH-SY5Y [5]
  Activity: Active
SH-SY5Y [6]
  Activity: 96.7%
[7]
  Activity: inactive
SH-SY5Y [8]
  Activity: inactive
Cholinesterase
  IC50: 28.5 µM
SH-SY5Y [9]
  Activity: 50.2%
SH-SY5Y [10]
  inhibition: Active
SH-SY5Y [11]
  Activity: 14.6%
SH-SY5Y [12]
  Activity: 39.7%
SH-SY5Y [13]
  inhibition: Active
SH-SY5Y [14]
  Activity: 48.8%
SH-SY5Y [15]
  Activity: 83.1%
SH-SY5Y [16]
  Activity: 37.9%
[17]
  Ratio IC50: 1.68
SH-SY5Y [18]
  inhibition at 10 µM: 41.3%
SH-SY5Y [19]
  Activity: 64.2%
SH-SY5Y [20]
  Activity: 57.8%
SH-SY5Y [21]
  inhibition at 10 µM: 66.8%
SH-SY5Y [22]
  Activity: 58.8%
SH-SY5Y [23]
  Activity: inactive
Acetylcholinesterase
  IC50: 47.9 µM
SH-SY5Y [24]
  Activity: 26.2%
